# Reference: paper PMC9056317 (RSC Advances, 2020)
# Read-outs that look alike come from different tables or passages of the source.
# Tests used:
# [1] = tested on: HCMV (Towne-BAC-GFP strain); format: cell-based, human cytomegalovirus; conditions: HFF-1 cells pre-treated with 10 μM compound for 1 hour, HCMV MOI 3.0
# Summary of the method: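 HFF-1 cells were grown in DMEM with 10% FBS, sodium pyruvate and L-glutamine at 37 °C, 5% CO2. They were pre-treated for 1 h with test compound or DMSO control, then infected with Towne-BAC-GFP HCMV. GFP-positive infected cells were quantified by fluorescence microscopy.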
# [2] = tested on: HFF-1 cells; assay: Cytotoxic assessment on HFF cells by trypan blue exclusion assay; format: cell-based, human; conditions: 2× the IC50 concentrations, maintained on cells for 5 days
# Summary of the method: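 Confluent HFF-1 cells (DMEM, 10% FBS, 37 °C, 5% CO2) were treated with test compound or left untreated, then infected with HCMV (MOI 3.0) or left uninfected. At day 5, cells were trypsinised and mixed 1:1 with 0.4% trypan blue. Percent viable cells was read on an automated cell counter. Three independent experiments, SEM.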
# [3] = tested on: human glioblastoma cell line GBM6; assay: GBM6 proliferation MTT assay; format: cell-based; conditions: for anti-proliferative activity in GBM6: 100 μM, MTT 72 hours after treatment; for IC50: Homo sapiens
# Summary of the method: (§1)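 GBM6 cells (DMEM, 10% FBS, 37 °C, 5% CO2) were plated at 1000 per well and incubated overnight, then the medium was replaced with test compound for 72 h. MTT was added for 4 h at 37 °C, and formazan was dissolved in DMSO. A570 was read with a 630 nm reference. Single-dose screen: n = 3, normalised to control. IC50: 0.78–100 μM, non-linear regression of survival %.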
# [4] = tested on: MDA MB 231 cells; assay: MDA MB 231 proliferation MTT assay; format: cell-based; conditions: for anti-proliferative effect in MDA MB 231: 100 μM, data not shown; for IC50: Homo sapiens, MDA-MB-231, 72 h, read-out: IC50 in MDA MB 231
# Summary of the method: as §1, with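 “MDA MB 231” for “GBM6”, “CO2, split every 3–4 days)” for “CO2)”, “2000” for “1000”, “reference.” for “reference. Single-dose screen: n = 3, normalised to control.”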
# [5] = tested on: HCMV (Towne-BAC-GFP) strain; conditions: read-out: reported IC50; reported value used to validate the assay; cited from earlier work
# [6] = GBM6, 72 h, read-out: IC 50 in GBM6
# [7] = GBM6, read-out: IC50 (highest cytotoxicity)
structure (smiles),measurement,setting,value
"FC1C(c2ccc(Cl)cc2)=NOC12CCCO2 (stereo not drawn) [4d, 3-(4-Chlorophenyl)-4-fluoro-1,6-dioxa-2-azaspiro[4.4]non-2-ene]","reduction in GFP levels (mean fluorescence intensity, MFI)",[1],significant reduction in MFI
same,cytotoxicity on HFF cells,[2],did not show significant cytotoxicity
"O=[N+]([O-])c1ccc(C2=NOC3(CCCO3)C2F)cc1 (stereo not drawn) [4h, 4-Fluoro-3-(4-nitrophenyl)-1,6-dioxa-2-azaspiro[4.4]non-2-ene]","reduction in GFP levels (mean fluorescence intensity, MFI)",[1],significant reduction in MFI
"FC1C(c2ccccc2)=NOC12CCCCO2 (stereo not drawn) [4i, 4-Fluoro-3-phenyl-1,6-dioxa-2-azaspiro[4.5]dec-2-ene]","reduction in GFP levels (mean fluorescence intensity, MFI)",[1],significant reduction in MFI
"FC1C(c2ccc(Br)cc2)=NOC12CCCCO2 (stereo not drawn) [4l, 3-(4-Bromophenyl)-4-fluoro-1,6-dioxa-2-azaspiro[4.5]dec-2-ene]",anti-proliferative activity in GBM6,[3],robust anti-proliferative activity
same,IC50,[3]; [6],36.1 µM
same,IC50,[3]; [7],36 to 80 µM
same,anti-proliferative effect in MDA MB 231,[4],highest anti-proliferative effect
same,IC50,[4],68.2 µM
"FC1C(c2ccc(C(F)(F)F)cc2)=NOC12CCCCO2 (stereo not drawn) [4n, 4-Fluoro-3-(4-(trifluoromethyl)phenyl)-1,6-dioxa-2-azaspiro[4.5]dec-2-ene]","reduction in GFP levels (mean fluorescence intensity, MFI)",[1],significant reduction in MFI
same,cytotoxicity on HFF cells,[2],did not show significant cytotoxicity
"O=[N+]([O-])c1ccc(C2=NOC3(CCCCO3)C2F)cc1 (stereo not drawn) [4o, 4-Fluoro-3-(4-nitrophenyl)-1,6-dioxa-2-azaspiro[4.5]dec-2-ene]","reduction in GFP levels (mean fluorescence intensity, MFI)",[1],significant reduction in MFI
"O=C1CCC2(ON=C(c3c(Cl)cccc3Cl)C2F)O1 (stereo not drawn) [5f, 3-(2,6-Dichlorophenyl)-4-fluoro-1,6-dioxa-2-azaspiro[4.4]non-2-en-7-one]",anti-proliferative activity in GBM6,[3],robust anti-proliferative activity
same,IC50,[3]; [6],43.2 µM
same,IC50,[3]; [7],36 to 80 µM
same,anti-proliferative effect in MDA MB 231,[4],highest anti-proliferative effect
same,IC50,[4],79.8 µM
"Nc1nc(O)c2ncn(COC(CO)CO)c2n1 [GCV, ganciclovir]",IC50,[5],5.2 µM
